Data set [1] in a line: Toxicity in zebrafish AB embryos assessed as changes in dead and live embryos at 25 to 75 uM measured after 24 hrs. To be noted: Danio rerio, in vivo.
Data set [2] is described as follows: Chemical stability of compound in PBS at pH 7.4 measured after 24 hrs by HPLC/UV/DAD analysis. To be noted: read-out: Stability. It counts as physicochemical. Summed up: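 DMSO stock (10 mM) was diluted to 250 µM (2.5% DMSO) in 50 mM PBS, pH 7.4, and kept 24 h at 25 °C with shaking. Peak area at 24 h versus T0 was measured by HPLC/UV/DAD at 254 nm, in triplicate. Stress tests used a methanol solution heated at 40 °C for 24 h, or 24 h under UV 254 nm.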

Data set [3] is described as follows: Metabolic stability in mouse liver microsome assessed as half life at 5 uM in presence of NADPH incubated up to 60 mins by HPLC analysis. It counts as ADME. As to conditions: liver microsomes. The gist of the method:
(§1)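 Compound in MeCN was incubated at 5 µM and 37 °C in 100 mM phosphate buffer pH 7.4 with 0.5 mg/mL human or mouse liver microsomal protein. Reactions were started with an NADPH-regenerating system (2 mM NADPH, glucose-6-phosphate, G6PDH, MgCl2) and stopped with MeCN over 0–60 min. Remaining compound was measured by HPLC-UV at 254 nm, in triplicate, with first-order decay fitting.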
For orientation: Liver microsomes are vesicles of endoplasmic reticulum, rich in cytochrome P450 enzymes.

A further data set deals with Danio rerio. As to the kind of experiment: In vivo inhibition of HDAC6 in zebrafish AB embryos assessed as increase in acetylation level of alpha-tubulin at 25 to 75 uM measured after 24 hrs by Western blot analysis. To be noted: dose 25-75 µM.
A short description of data set [4]: Metabolic stability in human liver microsome assessed as half life at 5 uM in presence of NADPH incubated up to 60 mins by HPLC analysis. The data set is classed as ADME. As to conditions: liver microsomes. The gist of the method: as §1
Data set [5] is described as follows: Chemical stability of compound in PBS at pH 7.4 incubated for 24 hrs at 40 degreeC by HPLC/UV/DAD analysis. It counts as physicochemical. As to conditions: read-out: Stability.
A short description of data set [6]: Metabolic stability in rat liver microsome assessed as apparent decay constant at 5 uM in presence of NADPH incubated up to 60 mins by HPLC analysis. The data set is classed as ADME. To be noted: liver microsomes. The gist of the method: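 Compound (in MeCN) at 5 μM incubated at 37 °C in 100 mM phosphate buffer pH 7.4 with 0.5 mg/mL liver microsomal protein (rat, mouse or human). CYP reactions started with NADPH-generating system (2 mM NADPH, glucose-6-phosphate, G6P dehydrogenase, MgCl2). Stopped with MeCN at intervals over 0–60 min. Remaining parent quantified by HPLC-UV at 254 nm. Ln % recovery vs time fitted to first-order decay. Triplicate incubations.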

A short description of data set [7]: Octanol-water partition coefficient, log P of the compound by HPLC analysis. It counts as physicochemical. Summed up:
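Stock of 0.005 M in MeOH, diluted serially in MeOH to build a calibration curve. Compound partitioned between water and n-octanol. LogP taken from the n-octanol/water phase ratio against the calibration curve, quantified by the RP-18 HPLC method at 254 nm.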

Data set [8] in a line: Cardiotoxicity in Langendorff-perfused Wistar rat heart assessed as effect on QTc interval time at 0.01 uM by ECG analysis (reference value: 66.4+/-1.3 milliseconds). The data set is classed as toxicity, tissue-based.
Data set [9] in a line: Cardiotoxicity in Langendorff-perfused Wistar rat heart assessed as effect on PQ interval time at 0.01 uM by ECG analysis (reference value: 45.4+/-3.9 milliseconds). The data set is classed as toxicity, tissue-based.
Data set [10] in a line: Cardiotoxicity in Langendorff-perfused Wistar rat heart assessed as effect on HR at 0.1 uM by ECG analysis (reference value: 252.3 +/-10.1 bpm). It counts as toxicity, tissue-based.
Data set [11] in a line: Cardiotoxicity in Langendorff-perfused Wistar rat heart assessed as effect on HR at 10 uM by ECG analysis (reference value: 252.3 +/-10.1 bpm). It counts as toxicity, tissue-based.
Data set [12] can be described thus: Cardiotoxicity in Langendorff-perfused Wistar rat heart assessed as effect on PQ interval time at 0.1 uM by ECG analysis (reference value: 45.4+/-3.9 milliseconds). The data set is classed as toxicity, tissue-based.
The nature of data set [13]: Cardiotoxicity in Langendorff-perfused Wistar rat heart assessed as effect on QRS interval time at 0.01 uM by ECG analysis (reference value: 13.3+/-0.6 milliseconds). The data set is classed as toxicity, tissue-based.
Data set [14] can be described thus: Cardiotoxicity in Langendorff-perfused Wistar rat heart assessed as effect on RR time at 10 uM by ECG analysis (reference value: 239.5+/-9.2 milliseconds). It counts as toxicity, tissue-based.
The nature of data set [15]: Cardiotoxicity in Langendorff-perfused Wistar rat heart assessed as effect on HR at 0.01 uM by ECG analysis (reference value: 252.3 +/-10.1 bpm). It counts as toxicity, tissue-based.
Data set [16] in a line: Cardiotoxicity in Langendorff-perfused Wistar rat heart assessed as effect on QT interval time at 1 uM by ECG analysis (reference value: 66.1+/-1.1 milliseconds). It counts as toxicity, tissue-based.
The nature of data set [17]: Cardiotoxicity in Langendorff-perfused Wistar rat heart assessed as effect on QRS interval time at 1 uM by ECG analysis (reference value: 13.3+/-0.6 milliseconds). The data set is classed as toxicity, tissue-based.
The nature of data set [18]: Cardiotoxicity in Langendorff-perfused Wistar rat heart assessed as effect on QRS interval time at 0.1 uM by ECG analysis (reference value: 13.3+/-0.6 milliseconds). It counts as toxicity, tissue-based.
A short description of data set [19]: Cardiotoxicity in Langendorff-perfused Wistar rat heart assessed as effect on RR time at 0.01 uM by ECG analysis (reference value: 239.5+/-9.2 milliseconds). The data set is classed as toxicity, tissue-based.
Data set [20] can be described thus: Cardiotoxicity in Langendorff-perfused Wistar rat heart assessed as effect on QTc interval time at 10 uM by ECG analysis (reference value: 66.4+/-1.3 milliseconds). It counts as toxicity, tissue-based.
The nature of data set [21]: Cardiotoxicity in Langendorff-perfused Wistar rat heart assessed as effect on HR at 1 uM by ECG analysis (reference value: 252.3 +/-10.1 bpm). The data set is classed as toxicity, tissue-based.
The nature of data set [22]: Cardiotoxicity in Langendorff-perfused Wistar rat heart assessed as effect on QT interval time at 0.1 uM by ECG analysis (reference value: 66.1+/-1.1 milliseconds). It counts as toxicity, tissue-based.
Data set [23] can be described thus: Cardiotoxicity in Langendorff-perfused Wistar rat heart assessed as effect on QTc interval time at 1 uM by ECG analysis (reference value: 66.4+/-1.3 milliseconds). It counts as toxicity, tissue-based.
In the next data set the test system is B cell. Nature of the data set: Cytotoxicity against patient derived human B cells. It counts as toxicity, cell-based.
Data set [24] is described as follows: Cardiotoxicity in Langendorff-perfused Wistar rat heart assessed as effect on PQ interval time at 1 uM by ECG analysis (reference value: 45.4+/-3.9 milliseconds). The data set is classed as toxicity, tissue-based.
Data set [25] is described as follows: Cardiotoxicity in Langendorff-perfused Wistar rat heart assessed as effect on QRS interval time at 10 uM by ECG analysis (reference value: 13.3+/-0.6 milliseconds). It counts as toxicity, tissue-based.
A short description of data set [26]: Cardiotoxicity in Langendorff-perfused Wistar rat heart assessed as effect on PQ interval time at 10 uM by ECG analysis (reference value: 45.4+/-3.9 milliseconds). The data set is classed as toxicity, tissue-based.
A short description of data set [27]: Cardiotoxicity in Langendorff-perfused Wistar rat heart assessed as effect on RR time at 1 uM by ECG analysis (reference value: 239.5+/-9.2 milliseconds). It counts as toxicity, tissue-based.
Data set [28] in a line: Cardiotoxicity in Langendorff-perfused Wistar rat heart assessed as effect on QT interval time at 0.01 uM by ECG analysis (reference value: 66.1+/-1.1 milliseconds). The data set is classed as toxicity, tissue-based.

Structures are written as SMILES. Calls of active or inactive are those of the source. The rule behind the calls is not given here.

The text below walks through data of ChEMBL document CHEMBL5113395, “Azetidin-2-one-based small molecules as dual hHDAC6/HDAC8 inhibitors: Investigation of their mechanism of action and impact of dual inhibition profile on cell viability” (Eur J Med Chem, 2022).

Regarding `O=C(NO)c1ccc(CNC(=O)N2CCC(N3C(=O)[C@H](c4ccccc4)[C@H]3c3ccccc3)CC2)cc1` (racemic), in data set [1], the Activity entry is reported as “Non-Toxic”. Further, the remaining at 24 h in data set [2] worked out at 73%; in data set [5] it was 100%. For the same compound, the half-life – broadly, the time in which the quantity being followed falls by half – at 5 µM was determined as 64 min in [3] and 54 min in data set [4]. In addition, the outcome with Danio rerio was Active. Moreover, the k el at 1 h, 5 µM in [6] is 0.000135 s⁻¹. Further, the logP (usually a log measure of how a compound divides between an organic and an aqueous phase) in [7] came to 2.75.

For `O=C(NO)c1ccc(CNC(=O)N2CCC(N3CC(c4ccccc4)(c4ccccc4)C3=O)CC2)cc1`, the Time in data set [8] is given as 66.9 ms; in data set [9] it was 44.4 ms; in [12], 44.9 ms; in data set [13], 12.8 ms; in [14] it was 241.5 ms; in data set [16], 68.1 ms. The Time is 13.9 ms in [17]; 13.1 ms in data set [18]; 239.8 ms in data set [19]; 68.6 ms in data set [20]; 66.1 ms in [22]; 68.9 ms in data set [23]. In addition, the Time was determined as 46.2 ms in data set [24]; 13.9 ms in data set [25]; 47.5 ms in [26]; 237.2 ms in data set [27]; 66.7 ms in data set [28]. Besides, the Activity in data set [10] is reported as 258.4 bpm; in [11], 248.4 bpm; in data set [1], “Non-Toxic”; in [15], 251.2 bpm; in [21], 252 bpm; in the data set on B cell it was “Non-Toxic”. The values for the remaining at 24 h in data set [2] and in [5] were 75% and 94%, respectively. The values for the half-life at 5 µM in data set [3] and in data set [4] were 67 min and 19 min, respectively. Further, the result with Danio rerio was Active. Also, in data set [6], the k el at 1 h, 5 µM was 0.000118 s⁻¹. This compound also had a logP in data set [7] of 2.78.
